Results reported in ChEMBL document CHEMBL4138242, “Synthesis and antibacterial evaluation of novel cationic chalcone derivatives possessing broad spectrum antibacterial activity” (Eur J Med Chem, 2018).

Key:
Staphylococcus aureus [1] = test: Antibacterial activity against Staphylococcus aureus ATCC 29213 after 16 to 20 hrs by broth microdilution method; type: functional
How it was run: (§1)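 Broth microdilution per CLSI. Bacteria grown 4-6 h (about 10⁸ CFU/mL), then diluted to about 10⁶ CFU/mL. Medium: Mueller-Hinton broth, except Luria-Bertani broth for E. coli. Compounds in sterile water, twofold series 256-0.5 µg/mL, mixed 1:1 with inoculum, 37 °C for 16-20 h. MIC is the lowest concentration without visible growth. Duplicate wells; experiment repeated at least twice.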

Enterococcus faecalis = test: Antibacterial activity against Enterococcus faecalis ATCC 29212 after 16 to 20 hrs by broth microdilution method; type: functional; how it was run: as §1
Escherichia coli [2] = test: Antibacterial activity against Escherichia coli ATCC 25922 after 16 to 20 hrs by broth microdilution method; type: functional; how it was run: as §1
Salmonella enterica = test: Antibacterial activity against Salmonella enterica ATCC 13076 after 16 to 20 hrs by broth microdilution method; type: functional; how it was run: as §1
[3] = Hemolytic activity in sheep RBC after 1 hr; type: ADME, cell-based, Ovis aries, Erythrocyte; conditions: sheep red blood cells (erythrocytes)
How it was run: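 Sheep red blood cells (150 µL suspension) mixed with 50 µL of compound dilutions (5120-10 µg/mL), 1 h at 37 °C, then centrifuged. Supernatant read at 540 nm. Percent hemolysis calculated relative to RBC-only control (0%) and 0.1% Triton X-100 (100%).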

Staphylococcus aureus [4] = test: Antibacterial activity against methicillin-resistant Staphylococcus aureus clinical isolate 1105183 cono7 after 16 to 20 hrs by broth microdilution method; type: functional
How it was run: (§2)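 CLSI broth microdilution in Mueller-Hinton broth. A 4-6 h culture was diluted to about 10⁶ CFU/mL and mixed 1:1 with compound dilutions prepared at 256 to 0.5 µg/mL from aqueous stocks. Plates were incubated at 37 °C for 16-20 h and read visually for MIC. Each concentration was run in duplicate, and the experiment was repeated at least twice. Vancomycin and meropenem were comparators.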

Staphylococcus aureus [5] = test: Antibacterial activity against methicillin-resistant Staphylococcus aureus clinical isolate 20130911034sau after 16 to 20 hrs by broth microdilution method; type: functional; how it was run: as §2
Staphylococcus aureus [6] = test: Antibacterial activity against methicillin-resistant Staphylococcus aureus clinical isolate 0831010 after 16 to 20 hrs by broth microdilution method; type: functional; how it was run: as §2
Staphylococcus aureus [7] = test: Antibacterial activity against methicillin-resistant Staphylococcus aureus clinical isolate 1104060 after 16 to 20 hrs by broth microdilution method; type: functional; how it was run: as §2
Staphylococcus aureus [8] = test: Antibacterial activity against methicillin-resistant Staphylococcus aureus clinical isolate 20131012632sau after 16 to 20 hrs by broth microdilution method; type: functional; how it was run: as §2
Staphylococcus aureus [9] = test: Antibacterial activity against methicillin-resistant Staphylococcus aureus clinical isolate 1207007 after 16 to 20 hrs by broth microdilution method; type: functional; how it was run: as §2
Staphylococcus aureus [10] = test: Antibacterial activity against methicillin-resistant Staphylococcus aureus clinical isolate 1-may after 16 to 20 hrs by broth microdilution method; type: functional; how it was run: as §2
Staphylococcus aureus [11] = test: Antibacterial activity against methicillin-resistant Staphylococcus aureus clinical isolate 0906202 after 16 to 20 hrs by broth microdilution method; type: functional; how it was run: as §2
Staphylococcus aureus [12] = test: Antibacterial activity against methicillin-resistant Staphylococcus aureus clinical isolate 1208143 after 16 to 20 hrs by broth microdilution method; type: functional; how it was run: as §2
Klebsiella pneumoniae [13] = test: Antibacterial activity against drug-resistant carbapenemase producing Klebsiella pneumoniae clinical isolate KP-14-8 after 16 to 20 hrs by broth microdilution method; type: functional; how it was run: as §2
Klebsiella pneumoniae [14] = test: Antibacterial activity against drug-resistant carbapenemase producing Klebsiella pneumoniae clinical isolate KP-13-45 after 16 to 20 hrs by broth microdilution method; type: functional; how it was run: as §2
Klebsiella pneumoniae [15] = test: Antibacterial activity against drug-resistant carbapenemase producing Klebsiella pneumoniae clinical isolate KP-14-3 after 16 to 20 hrs by broth microdilution method; type: functional; how it was run: as §2
Klebsiella pneumoniae [16] = test: Antibacterial activity against drug-resistant carbapenemase producing Klebsiella pneumoniae clinical isolate KP-14-1 after 16 to 20 hrs by broth microdilution method; type: functional; how it was run: as §2
Klebsiella pneumoniae [17] = test: Antibacterial activity against drug-resistant carbapenemase producing Klebsiella pneumoniae clinical isolate KP-14-4 after 16 to 20 hrs by broth microdilution method; type: functional; how it was run: as §2
Klebsiella pneumoniae [18] = test: Antibacterial activity against drug-resistant carbapenemase producing Klebsiella pneumoniae clinical isolate KP-13-54 after 16 to 20 hrs by broth microdilution method; type: functional; how it was run: as §2
Klebsiella pneumoniae [19] = test: Antibacterial activity against drug-resistant carbapenemase producing Klebsiella pneumoniae clinical isolate KP-14-2 after 16 to 20 hrs by broth microdilution method; type: functional; how it was run: as §2
Klebsiella pneumoniae [20] = test: Antibacterial activity against drug-resistant carbapenemase producing Klebsiella pneumoniae clinical isolate EC-13-23 after 16 to 20 hrs by broth microdilution method; type: functional; how it was run: as §2
Klebsiella pneumoniae [21] = test: Antibacterial activity against drug-resistant carbapenemase producing Klebsiella pneumoniae clinical isolate KP-14-5 after 16 to 20 hrs by broth microdilution method; type: functional; how it was run: as §2
Klebsiella pneumoniae [22] = test: Antibacterial activity against drug-resistant carbapenemase producing Klebsiella pneumoniae clinical isolate KP-13-55 after 16 to 20 hrs by broth microdilution method; type: functional; how it was run: as §2
Klebsiella pneumoniae [23] = test: Antibacterial activity against drug-resistant carbapenemase producing Klebsiella pneumoniae clinical isolate KP-14-45 after 16 to 20 hrs by broth microdilution method; type: functional; how it was run: as §2
Klebsiella pneumoniae [24] = test: Antibacterial activity against drug-resistant carbapenemase producing Klebsiella pneumoniae clinical isolate KP-14-18 after 16 to 20 hrs by broth microdilution method; type: functional; how it was run: as §2
Escherichia coli [25] = test: Antibacterial activity against drug-resistant NDM1 producing Escherichia coli clinical isolate EC-13-49 after 16 to 20 hrs by broth microdilution method; type: functional; how it was run: as §2
Escherichia coli [26] = test: Antibacterial activity against drug-resistant NDM1 producing Escherichia coli clinical isolate Ecl-14-58 after 16 to 20 hrs by broth microdilution method; type: functional; how it was run: as §2
Escherichia coli [27] = test: Antibacterial activity against drug-resistant NDM1 producing Escherichia coli clinical isolate KP-13-58 after 16 to 20 hrs by broth microdilution method; type: functional; how it was run: as §2
Escherichia coli [28] = test: Antibacterial activity against drug-resistant NDM1 producing Escherichia coli clinical isolate Ecl-13-62 after 16 to 20 hrs by broth microdilution method; type: functional; how it was run: as §2
Escherichia coli [29] = test: Antibacterial activity against drug-resistant NDM1 producing Escherichia coli clinical isolate EC-14-54 after 16 to 20 hrs by broth microdilution method; type: functional; how it was run: as §2
Escherichia coli [30] = test: Antibacterial activity against drug-resistant NDM1 producing Escherichia coli clinical isolate Ecl-14-59 after 16 to 20 hrs by broth microdilution method; type: functional; how it was run: as §2
Escherichia coli [31] = test: Antibacterial activity against drug-resistant NDM1 producing Escherichia coli clinical isolate EA-14-61 after 16 to 20 hrs by broth microdilution method; type: functional; how it was run: as §2
Escherichia coli [32] = test: Antibacterial activity against drug-resistant NDM1 producing Escherichia coli clinical isolate Ecl-14-56 after 16 to 20 hrs by broth microdilution method; type: functional; how it was run: as §2
Escherichia coli [33] = test: Antibacterial activity against drug-resistant NDM1 producing Escherichia coli clinical isolate 1460 after 16 to 20 hrs by broth microdilution method; type: functional; how it was run: as §2
Escherichia coli [34] = test: Antibacterial activity against drug-resistant NDM1 producing Escherichia coli clinical isolate SM-15-84 after 16 to 20 hrs by broth microdilution method; type: functional; how it was run: as §2
Escherichia coli [35] = test: Antibacterial activity against drug-resistant NDM1 producing Escherichia coli clinical isolate CF-15-61 after 16 to 20 hrs by broth microdilution method; type: functional; how it was run: as §2
Escherichia coli [36] = test: Antibacterial activity against drug-resistant NDM1 producing Escherichia coli clinical isolate CF-13-61 after 16 to 20 hrs by broth microdilution method; type: functional; how it was run: as §2

## CCCCCCCC[N+](C)(C)CC(=O)Nc1ccc(C(=O)/C=C/c2cccs2)cc1.[Cl-]
Staphylococcus aureus [1]
  MIC: 0.5 µg/mL
Enterococcus faecalis
  MIC: 1 µg/mL
Escherichia coli [2]
  MIC: 4 µg/mL
Salmonella enterica
  MIC: 8 µg/mL
[3]
  HC50 at 1 h: 133 µg/mL
Staphylococcus aureus [4]
  MIC: 1 µg/mL
Staphylococcus aureus [5]
  MIC: 1 µg/mL
Staphylococcus aureus [6]
  MIC: 0.5 µg/mL
Staphylococcus aureus [7]
  MIC: 16 µg/mL
Staphylococcus aureus [8]
  MIC: 4 µg/mL
Staphylococcus aureus [9]
  MIC: 1 µg/mL
Staphylococcus aureus [10]
  MIC: 2 µg/mL
Staphylococcus aureus [11]
  MIC: 1 µg/mL
Staphylococcus aureus [12]
  MIC: 2 µg/mL
Klebsiella pneumoniae [13]
  MIC: 8 µg/mL
Klebsiella pneumoniae [14]
  MIC: 8 µg/mL
Klebsiella pneumoniae [15]
  MIC: 8 µg/mL
Klebsiella pneumoniae [16]
  MIC: 8 µg/mL
Klebsiella pneumoniae [17]
  MIC: 8 µg/mL
Klebsiella pneumoniae [18]
  MIC: 8 µg/mL
Klebsiella pneumoniae [19]
  MIC: 2 µg/mL
Klebsiella pneumoniae [20]
  MIC: 8 µg/mL
Klebsiella pneumoniae [21]
  MIC: 8 µg/mL
Klebsiella pneumoniae [22]
  MIC: 16 µg/mL
Klebsiella pneumoniae [23]
  MIC: 16 µg/mL
Klebsiella pneumoniae [24]
  MIC: 16 µg/mL
Escherichia coli [25]
  MIC: 4 µg/mL
Escherichia coli [26]
  MIC: 8 µg/mL
Escherichia coli [27]
  MIC: 2 µg/mL
Escherichia coli [28]
  MIC: 8 µg/mL
Escherichia coli [29]
  MIC: 4 µg/mL
Escherichia coli [30]
  MIC: 8 µg/mL
Escherichia coli [31]
  MIC: 8 µg/mL
Escherichia coli [32]
  MIC: 8 µg/mL
Escherichia coli [33]
  MIC: 2 µg/mL
Escherichia coli [34]
  MIC: 4 µg/mL
Escherichia coli [35]
  MIC: 8 µg/mL
Escherichia coli [36]
  MIC: 8 µg/mL

## CCCCCCCC[N+](C)(C)CC(=O)Nc1ccc(C(=O)/C=C/c2ccco2)cc1.[Cl-]
Staphylococcus aureus [1]
  MIC: 1 µg/mL
Enterococcus faecalis
  MIC: 4 µg/mL
Escherichia coli [2]
  MIC: 4 µg/mL
Salmonella enterica
  MIC: 16 µg/mL
[3]
  HC50 at 1 h: 137 µg/mL
Staphylococcus aureus [4]
  MIC: 4 µg/mL
Staphylococcus aureus [5]
  MIC: 2 µg/mL
Staphylococcus aureus [6]
  MIC: 2 µg/mL
Staphylococcus aureus [7]
  MIC: 32 µg/mL
Staphylococcus aureus [8]
  MIC: 8 µg/mL
Staphylococcus aureus [9]
  MIC: 2 µg/mL
Staphylococcus aureus [10]
  MIC: 4 µg/mL
Staphylococcus aureus [11]
  MIC: 16 µg/mL
Staphylococcus aureus [12]
  MIC: 2 µg/mL
Klebsiella pneumoniae [13]
  MIC: 16 µg/mL
Klebsiella pneumoniae [14]
  MIC: 32 µg/mL
Klebsiella pneumoniae [15]
  MIC: 32 µg/mL
Klebsiella pneumoniae [16]
  MIC: 32 µg/mL
Klebsiella pneumoniae [17]
  MIC: 16 µg/mL
Klebsiella pneumoniae [18]
  MIC: 16 µg/mL
Klebsiella pneumoniae [19]
  MIC: 2 µg/mL
Klebsiella pneumoniae [20]
  MIC: 8 µg/mL
Klebsiella pneumoniae [21]
  MIC: 16 µg/mL
Klebsiella pneumoniae [22]
  MIC: 32 µg/mL
Klebsiella pneumoniae [23]
  MIC: 32 µg/mL
Klebsiella pneumoniae [24]
  MIC: 32 µg/mL
Escherichia coli [25]
  MIC: 16 µg/mL
Escherichia coli [26]
  MIC: 16 µg/mL
Escherichia coli [27]
  MIC: 4 µg/mL
Escherichia coli [28]
  MIC: 8 µg/mL
Escherichia coli [29]
  MIC: 32 µg/mL
Escherichia coli [30]
  MIC: 16 µg/mL
Escherichia coli [31]
  MIC: 16 µg/mL
Escherichia coli [32]
  MIC: 16 µg/mL
Escherichia coli [33]
  MIC: 16 µg/mL
Escherichia coli [34]
  MIC: 32 µg/mL
Escherichia coli [35]
  MIC: 16 µg/mL
Escherichia coli [36]
  MIC: 64 µg/mL
